Assay results pooled from the literature.
rep main protease: Replicase polyprotein 1ab, main protease (rep, Severe acute respiratory syndrome coronavirus 2, UniProt P0DTD1)
MAL12: Alpha-glucosidase MAL12 (MAL12, Saccharomyces cerevisiae S288c, UniProt P53341)
ADRA1A: Alpha-1A adrenergic receptor (ADRA1A, Homo sapiens, UniProt P35348)

Structure (SMILES) | target | effect on | mode | technique | tested at | quantity | result
O=c1c(O)c(-c2ccc(O)cc2)oc2c(O)c(O)cc(O)c12 | rep main protease | enzyme activity | inhibitor | – | – | kinact/KI | 20.3 M⁻¹ s⁻¹
CCc1ccc(N2C(=O)/C(=C3/C(=O)N(C)c4ccc(Cl)cc43)NC2=S)cc1 | MAL12 | enzyme activity | inhibitor | absorbance | 25 µM | inhibition | 14.6%
O=C(O[C@@H]1Cc2c(O)cc(O)cc2O[C@@H]1c1ccc(O)c(O)c1)c1cc(O)c(O)c(O)c1 | rep main protease | enzyme activity | inhibitor | – | – | kinact | 1.83e-05 s⁻¹
c1cncc([C@@H]2CCCN2)c1 | ADRA1A | ligand displacement | – | – | 50 µM | inhibition | -8.12%
C[C@H]1O[C@H](O[C@H]2[C@H](O)[C@@H](O)[C@@H](O[C@H]3[C@H](O)[C@@H](O)C(O)O[C@@H]3CO)O[C@@H]2CO)[C@H](O)[C@@H](O)[C@@H]1N[C@H]1C=C(CO)[C@@H](O)[C@H](O)[C@H]1O (some centres unmarked) | MAL12 | enzyme activity | inhibitor | absorbance | 774.5 µM | inhibition | 63.9%
CN1CCC[C@H]1c1cccnc1 | ADRA1A | ligand displacement | – | – | 50 µM | inhibition | -6.17%
[2H]c1c([2H])c([C@]2([2H])CCCN2C(=O)C(C)(C)Oc2ccc3cn[nH]c3c2)c([2H])c([2H])c1C([2H])([2H])[2H] | Focal adhesion kinase 1 (PTK2, Homo sapiens, UniProt Q05397) | binding | – | competition with immobilised ligand | 1 µM | remaining binding | 75%
COc1cc2c(cc1OC)-c1c(OC)c(OC)cc3c1[C@H](C2)N(C)CC3 (racemic) | ADRA1A | ligand displacement | – | radioligand | 10 µM | inhibition | 69%
COc1cc(O)c2c(c1)O[C@H](c1ccccc1)CC2=O | rep main protease | enzyme activity | inhibitor | – | 100 µM | inhibition | 7.82%
O=C(O)c1cc(O)c(O)c(O)c1 | rep main protease | enzyme activity | inhibitor | – | – | kinact/KI | 205 M⁻¹ s⁻¹
COc1cc(O)c2c(=O)cc(-c3ccccc3)oc2c1 | rep main protease | enzyme activity | inhibitor | – | 10 µM | inhibition | 2.12%
CN1C(=S)N(c2ccccc2)C(=O)/C1=C1/C(=O)N(C)c2ccc(Cl)cc21 | MAL12 | enzyme activity | inhibitor | absorbance | 25 µM | inhibition | 11.9%
CCOC(=O)Cc1c2c3c(cc(OC)c(OC)c3c3cc(OC)c(OC)cc13)CCN2C | ADRA1A | ligand displacement | – | radioligand | 10 µM | inhibition | 13%
COc1ccc(-c2cc(=O)c3c(O)cc(OC)cc3o2)cc1 | rep main protease | enzyme activity | inhibitor | – | 100 µM | inhibition | 10.6%
CC(C)CC(=O)OC[C@H]1O[C@@](C#N)(c2ccc3c(N)ncnn23)[C@H](O)[C@@H]1O | Histamine H2 receptor (HRH2, Homo sapiens, UniProt P25021) | cell-free assay | – | – | 20 µM | inhibition | 3%
O=c1c(O)c(-c2cc(O)c(O)c(O)c2)oc2cc(O)cc(O)c12 | rep main protease | enzyme activity | inhibitor | – | 100 µM | inhibition | 100%
CN1C(=O)/C(=N\Nc2ncc(-c3cc4ccccc4oc3=O)s2)c2cc(Cl)ccc21 | MAL12 | enzyme activity | inhibitor | absorbance | 25 µM | inhibition | 17.4%
